Data set [1] concerns ribosome of S. aureus DSM 6247. Put plainly: Fluorescence polarization assay, 70S ribosome of S. aureus. The format is binding, Staphylococcus aureus DSM 6247. As to conditions: S. aureus ribosome versus E. coli ribosome. In a few lines: (§1)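 70S ribosomes came from log-phase cultures (OD600 ~1): bead-mill lysis in HEPES buffer pH 7.6, DNase I/meropenem, clarification, then 165000 g for 17 h. Concentration by A260 (1 AU = 28 pmol/mL). In casein-blocked wells, ribosomes were twofold diluted in 23 steps (12 µmol/L–2.9 pmol/L) with Cf-labeled peptide added at 40 nmol/L, then incubated 90 min at 28 °C in the dark. Polarization read at ex485/em535. K_d came from a variable-slope dose-response fit of ≥2 triplicate experiments on different days.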

Data set [2] has as its system E. coli BW25113. As to the kind of experiment: Antimicrobial activity. In kind it is cell-based, Escherichia coli BW25113. As to conditions: broth micro dilution, 25 % MHB2, 7.5×10^6 cfu/mL, 37 °C, 20±2 h, triplicates. In a few lines:
(§2)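 Broth microdilution in 25% MHB2. Aqueous peptide stock (3 g/L) serially twofold diluted from 128 µg/mL in eight steps. Overnight 25% MHB2 cultures were diluted 30-fold, grown 4 h (37 °C, 200 rpm), and adjusted by McFarland to give a final 7.5×10^6 cfu/mL. Plates were incubated 20±2 h at 37 °C and OD595 read. MIC was the lowest concentration preventing visible growth. Triplicates.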

The next data set concerns P. aeruginosa ATCC 27853. Put plainly: Antimicrobial activity. The format is cell-based, Pseudomonas aeruginosa DSM 1117 / ATCC 27853. As to conditions: broth micro dilution, 25 % MHB2, 7.5×10^6 cfu/mL, 37 °C, 20±2 h, triplicates. The procedure, abridged:
as §2

In data set [3] the test system is A. baumannii ATCC 15308 ribosomes. Put plainly: Fluorescence polarization assay, 70S ribosome of A. baumannii. The format is binding, Acinetobacter baumannii DSM 30008 / ATCC 15308. As to conditions: RF1 added at equimolar quantities to the A. baumannii ribosome preparation. The procedure, abridged:
as §1

Data set [4] has as its system K. pneumoniae ATCC 10031. As to the kind of experiment: Antimicrobial activity. The format is cell-based, Klebsiella pneumoniae DSM 681 / ATCC 10031. As to conditions: broth micro dilution, 25 % MHB2, 7.5×10^6 cfu/mL, 37 °C, 20±2 h, triplicates. In a few lines: as §2
A further data set deals with A. baumannii ATCC 15308. As to the kind of experiment: Antimicrobial activity. In kind it is cell-based, Acinetobacter baumannii DSM 30008 / ATCC 15308. As to conditions: for MIC: broth micro dilution, 25 % MHB2, 7.5×10^6 cfu/mL, 37 °C, 20±2 h, triplicates. The procedure, abridged: as §2
Data set [5] has as its system S. aureus DSM 6247. Put plainly: Antimicrobial activity. The format is cell-based, Staphylococcus aureus DSM 6247. As to conditions: broth micro dilution, 25 % MHB2, 7.5×10^6 cfu/mL, 37 °C, 20±2 h, triplicates. The procedure, abridged:
as §2

Data set [6] relates to K. pneumoniae ATCC 10031. Put plainly: Bacterial uptake, peptide quantified by LC-MS. In kind it is cell-based, Klebsiella pneumoniae DSM 681 / ATCC 10031. As to conditions: high cell counts, 30 min. The procedure, abridged: (§3)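 Cultures in 25% MHB2 were grown 4.0±0.25 h after 30-fold dilution, sized by OD600 (1.0 = 1.2×10^9 cfu/mL), pelleted and resuspended to 1.5×10^10 or 1.5×10^9 cfu/mL. Each was mixed 1:1 with medium containing 16 µg/mL peptide and shaken 30 min at 37 °C, with viable counts plated. Peptide in the supernatant (pellets also quantified) was measured by SPE then RP-HPLC-ESI-MS/MS MRM against a cell-free 8 µg/mL control and an on-plate calibration. Uptake was taken as the difference. Triplicate, repeated another day.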

Data set [7] concerns E. coli BW25113. Put plainly: Bacterial uptake, peptide quantified by LC-MS. The format is cell-based, Escherichia coli BW25113. As to conditions: high cell counts, 30 min. In a few lines: as §3
Another data set deals with E. coli BL21AI. As to conditions: E. coli BL21AI incubated with 4 mg/L peptide; cited from earlier work.
The subject of data set [8] is Gram‐negatives (E. coli, K. pneumoniae, A. baumannii, P. aeruginosa). Put plainly: Bacterial uptake, values stated for the Gram-negatives together. The format is cell-based. As to conditions: 30 min. In a few lines: as §3
The subject of data set [9] is S. aureus DSM 6247. As to the kind of experiment: Bacterial uptake, peptide quantified by LC-MS. As to conditions: ∼7.5×10^9 cells/mL, 30 min, relative to cell-free medium, LC-MS MRM (Figure S3). The format is cell-based, Staphylococcus aureus DSM 6247. The procedure, abridged: as §3
Setting [10] is: calculated from reduced quantity in supernatant.

Molecules are shown by their SMILES. Non-standard residues stand in square brackets, D forms with d. Residues, ends and D or L forms follow the SMILES beside them. *: point of attachment. Orn(α-tetramethylguanidino) = CN(C)C(=N[C@@H](CCCN)C(=O)*)N(C)C

Take `CC[C@H](C)[C@H](NC(=O)[C@H](Cc1ccc(O)cc1)NC(=O)[C@@H](NC(=O)[C@@H]1CCCN1C(=O)[C@H](CCCNC(=N)N)NC(=O)[C@H](CC(N)=O)NC(=O)[C@H](CC(N)=O)NC(=O)[C@H](CCCN)N=C(N(C)C)N(C)C)C(C)C)C(=O)N1CCC[C@H]1C(=O)N[C@@H](CCCNC(=N)N)C(=O)N1CCC[C@H]1C(=O)N[C@@H](CCCNC(=N)N)C(=O)N1CCC[C@H]1C(=O)N1CCC[C@H]1C(=O)N[C@@H](Cc1c[nH]cn1)C(=O)N1CCC[C@H]1C(=O)N[C@@H](CCCNC(=N)N)C(=O)N[C@@H](CC(C)C)C(=O)O` [Api137] ({Orn(α-tetramethylguanidino)}-NNRPVYIPRPRPPHPRL-OH): in [1], the “K d, fold higher than for E. coli” value is 34 fold. The MIC against E. coli BW25113 [2] is 4 (1.8) mg/L; in the data set on P. aeruginosa ATCC 27853, >128 (>56) mg/L; in the data set on K. pneumoniae ATCC 10031 [4], 2 (0.9) mg/L; in the data set with A. baumannii ATCC 15308, 128 (56) mg/L; against S. aureus DSM 6247 [5] it was >128 (>56) mg/L. For the same compound, the “Effect of recombinant E. coli RF1 on K d” value in [3] is listed as “did not affect”. In addition, the “MIC, fold difference E. coli versus A. baumannii” value in the data set with A. baumannii ATCC 15308 (MIC 4 μg/mL for E. coli and 128 μg/mL for A. baumannii) is on record as 32 fold.
With `CC[C@H](C)[C@H](NC(=O)[C@@H](CCCNC(=N)N)NC(=O)[C@H](CCCNC(=N)N)NC(=O)[C@@H]1CCCN1C(=O)[C@@H]1CCCN1C(=O)[C@H](CCCNC(=N)N)NC(=O)[C@@H]1CCCN1C(=O)[C@H](CCCNC(=N)N)NC(=O)[C@@H]1CCCN1C(=O)[C@H](CC(C)C)NC(=O)[C@H](Cc1ccc(O)cc1)NC(=O)[C@@H]1CCCN1C(=O)[C@@H]1CCCN1C(=O)[C@H](CCCCN)NC(=O)[C@H](CC(=O)O)NC(=O)[C@@H](N)C(C)C)C(=O)N[C@@H](Cc1ccc(O)cc1)C(=O)N[C@@H](CC(N)=O)C(=O)N[C@H](CCCNC(=N)N)C(N)=O` [Onc112] (H-VDKPPYLPRPRPPR[dR]IYN[dR]-NH2), the MIC was 8 (3.4) mg/L against E. coli BW25113 [2]; 64 (26.8) mg/L in the data set with P. aeruginosa ATCC 27853; 2 (0.8) mg/L in the data set with K. pneumoniae ATCC 10031 [4]; 32 (13.4) mg/L in the data set with A. baumannii ATCC 15308; 64 (26.8) mg/L with S. aureus DSM 6247 [5]. Besides, the “Peptide per single cell, on average” value is on record as 0.3 fg in the data set on K. pneumoniae ATCC 10031 [6] and 0.5 fg in the data set on E. coli BW25113 [7]. Moreover, the figures for the “Uptake (peptide amount)” value with K. pneumoniae ATCC 10031 [6] and in the data set on E. coli BW25113 [7] were 208 ng and 352 ng, respectively. For the same compound, the Uptake rate in the data set with K. pneumoniae ATCC 10031 [6] (setting [10]) is listed as around 25%; with E. coli BW25113 [7] (setting [10]) it was around 44%. Also, the Peptide per cell in the data set on E. coli BL21AI is given as 0.2 fg/cell. Further, the “Relative peptide quantity in culture supernatants” value in [8] (high cell counts ∼7.5×10^9 cells/mL, typical value, except for E. coli) was “around 75%”. Further, the Uptake rates result in data set [8] (low cell counts, Gram-negatives) was “below 20%”. The “Total quantities determined in supernatants and pellets” value in the data set on S. aureus DSM 6247 [9] is recorded as “around 110%”.
